A selection: hits, their analogues and other compounds. The true share with any hit is near 1.8%.
CHRM4 antagonist: human M4 muscarinic receptor antagonists, primary screen, CHO cells, Fluo-8 calcium fluorescence; Muscarinic acetylcholine receptor M4 (Homo sapiens), P08173; CHO-hM4 cells, ACh EC80; inhibition, % at 3 µM; 360,000 tested, 0.73% active;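 active = inhibition above its plate's cutoff, the mean inhibition of sample wells plus 3 SD, cut at about 27% in these data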
M5 PAM: human M5 muscarinic receptor positive allosteric modulators, primary screen, CHO-K1 cells, Fluo-8 calcium fluorescence; 360,000 tested, 0.3% active; Muscarinic acetylcholine receptor M5 (Homo sapiens), P08912; AID 624038, 2012; activation, % at 3 µM; CHO-K1 hM5, ACh EC20 PAM; 0% = ACh EC20, 100% = ACh EC100;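 active = activation above the run cutoff, the mean activation of all test compounds plus 3 SD, cut at about 18% in these data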
Target sequence (P08912 whole entry, looked up): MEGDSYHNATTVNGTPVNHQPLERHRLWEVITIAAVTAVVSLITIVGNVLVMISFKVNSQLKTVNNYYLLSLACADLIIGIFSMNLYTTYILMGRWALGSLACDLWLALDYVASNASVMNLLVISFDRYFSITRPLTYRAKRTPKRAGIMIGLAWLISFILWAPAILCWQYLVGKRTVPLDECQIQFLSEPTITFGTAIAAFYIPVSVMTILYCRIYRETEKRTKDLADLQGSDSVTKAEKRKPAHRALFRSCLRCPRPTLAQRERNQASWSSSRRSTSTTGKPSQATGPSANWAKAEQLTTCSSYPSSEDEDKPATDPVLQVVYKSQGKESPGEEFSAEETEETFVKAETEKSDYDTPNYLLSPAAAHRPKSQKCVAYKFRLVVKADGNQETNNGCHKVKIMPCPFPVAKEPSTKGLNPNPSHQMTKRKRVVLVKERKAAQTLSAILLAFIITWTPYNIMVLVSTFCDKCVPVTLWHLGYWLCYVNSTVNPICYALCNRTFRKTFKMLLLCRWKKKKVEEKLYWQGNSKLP
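Assay system – human M5 receptor in CHO-K1 cells · Read-out – % activation, ACh-normalized · Technique – Fluo-8 calcium fluorescence · Dosing – single-point, 3 µM nominal · Incubation – Fluo-8 loading 80 min at 37 °C plus 30 min room temperature · Repeats – singlicate, one well per test compound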
M5 antag: human M5 muscarinic receptor antagonists, primary screen, CHO cells, Fluo-8 calcium fluorescence; Muscarinic acetylcholine receptor M5 (Homo sapiens), P08912; CHO-hM5 cells, ACh EC80; inhibition, % at 3 µM; 360,000 tested, 0.59% active; AID 624040, 2012;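 active = inhibition above a per-plate cutoff, the mean of that plate's test compounds plus 3 SD, cut at about 27% in these data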
M5 ag: human M5 muscarinic receptor agonists, primary screen, CHO-K1 cells, Fluo-8 calcium fluorescence; 360,000 tested, 0.19% active; activation, % at 3 µM; CHO-K1 hM5 cells; 0% DMSO wells, 100% maximal acetylcholine response; AID 624037, 2012;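 active = activation above the run's mean over test compounds plus 3 SD, cut at about 23% in these data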;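 note: signal is peak over basal fluorescence ratio across the kinetic read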
M4 PAM: human M4 muscarinic receptor positive allosteric modulators, primary screen, CHO-K1 cells, Fluo-8 calcium fluorescence. CHO-K1 hM4/Gqi5, ACh EC20; 0% = ACh EC20, 100% = maximal ACh. activation, % at 3 µM. 360,000 tested, 0.4% active. AID 624126, 2012;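 active = activation above its plate's cutoff, the mean activation of sample wells plus 3 SD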
M4 ag: human M4 muscarinic receptor agonists, primary screen, CHO-K1 cells, Fluo-8 calcium fluorescence; CHO-K1 hM4/Gqi5; vehicle 0%, full acetylcholine response 100%; Muscarinic acetylcholine receptor M4 (Homo sapiens), P08173; AID 624127, 2012; activation, % at 3 µM; 360,000 tested, 0.14% active;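 active = activation above the run mean over all test wells plus 3 SD, cut at about 32% in these data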;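 note: peak over basal fluorescence ratio per well then scaled between controls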
Large screens that a line does not name were inactive; ! = a repeat was not active.

COc1ccc2[nH]c3c(=O)n(CCCN4CCOCC4)cnc3c2c1	M5 PAM 21
Cc1cc(C(=O)N/N=C/c2ccc(-c3ccc([N+](=O)[O-])cc3C)o2)n[nH]1	none
COc1ccc(C(=O)NC2CCc3ccccc32)cc1OC1CCN(C(C)C)CC1 (centres undefined)	M5 antag 28
Nc1nc(-c2ccccn2)nc(N)c1Cc1ccc(Cl)cc1Cl	CHRM4 antagonist 81
CCc1cc(CNC(=O)c2ccc3nc(Cc4ccc(OC)c(OC)c4)oc3c2)on1	none
C/C(=N\NC(=O)c1ccc(Cl)cc1)c1cccs1	M4 PAM 22
COC(=O)C1(C(=O)OC)C[C@H](c2ccc(OC)cc2)N(Cc2ccccc2OC)[C@@H]1c1ccc(OC)cc1	none
CCC1CCCCN1S(=O)(=O)c1ccc(NC(=O)c2nc(S(C)(=O)=O)ncc2Cl)cc1 (centres undefined)	CHRM4 antagonist 59
COc1ccc(CNCc2cn(-c3cccc(F)c3)nc2-c2ccc(C)o2)cc1	CHRM4 antagonist 34
CC1CN(c2nc(Nc3ccccc3F)nc(N)c2[N+](=O)[O-])CC(C)O1 (centres undefined)	none
Cc1ccc(-n2c(-c3ccc(Br)cc3)c[n+]3c2CCc2ccc4cccnc4c2-3)cc1	CHRM4 antagonist 41, M5 antag 36
COc1ccccc1NC(=O)CSc1nncn1N	M5 PAM 19.3
Cc1cc(C(C)(C)C)cc(C)c1C[n+]1ccc2ccccc2c1	CHRM4 antagonist 29
CN1CCc2cccc3c2C1Cc1ccc(O)c(O)c1-3 (centres undefined)	M5 ag 35.7
Cn1c(=O)[nH]c(=O)c2c1nc([N+](=O)[O-])n2Cc1ccccc1	M4 PAM 41
COc1ccc([C@H]2CC(=O)C[C@@H](CCn3cc(-c4ccncc4)nn3)O2)cc1	none
O=C(CSc1nc2ccccc2s1)Nc1ccc(N2CCOCC2)c(Cl)c1	none
C[N+](C)(C)C[C@H](O)CC(=O)[O-]	none
COc1ccc(CCNC(=O)CCNC(=O)c2ccco2)cc1OC	none
Cc1no[n+]([O-])c1COc1ccc(/C=N/n2nnnc2N)cc1	none
CC[C@]12c3[nH]c4cc(-c5ccco5)ccc4c3CCN1C(=O)[C@@H](CC(=O)NCCC1=CCCCC1)C[C@@H]2C(=O)N1CCN(C(=O)c2ccco2)CC1	none
O=C(NNc1ccc([N+](=O)[O-])cc1)c1ccccc1Cl	none
COCCNC(=O)C1(C)CCCN(C(=O)c2cccc3ccccc23)C1 (centres undefined)	M5 antag 30
CCCC(=O)Nn1cnc2c(c1=O)C1(CCCCC1)Cc1ccccc1-2	none
COC(=O)C1CCN(Cc2c(C(=O)N3C[C@@H](C)O[C@@H](C)C3)nc3ccc(Cl)cn23)CC1	M5 PAM 19
CCN1CCN(c2ccc(S(=O)(=O)N3CCCCC3)cc2NC(=O)Cc2ccccc2)CC1	none
CCCCCN(C(=O)CCC(=O)OC(C)C(=O)Nc1cccc(C#N)c1)c1c(N)n(CCCC)c(=O)[nH]c1=O (centres undefined)	none
CCOC(=O)c1cnc2c(CC)cccc2c1NCCN1CCOCC1	M5 antag 27.5
CN(C)CC(=O)N[C@@H]1CC[C@@H](CC(=O)NCCN2CCCCC2)O[C@@H]1CO	M5 PAM 20
COC(=O)C1(C)CCCC2(C)C3CCC(C(C)C)C(CO)C3C(CO)CC12 (centres undefined)	CHRM4 antagonist 29
CC(=O)c1ccc(N2CCC(c3cc(-c4ccc(Cl)cc4)n[nH]3)CC2)c([N+](=O)[O-])c1	CHRM4 antagonist 29
CC(C)CN(C(=O)CSc1nc2ccccc2c(=O)[nH]1)c1c(N)n(CC(C)C)c(=O)[nH]c1=O	M4 PAM 24
CCOC(=O)C1CCN(CC(=O)Nc2cc(S(=O)(=O)N3CCOCC3)ccc2C)CC1	M5 PAM 19
Cc1ccc(F)cc1NC(=O)CCc1c(C)[nH]c(=O)c(C#N)c1C	none
CCOC(=O)C1CCCN(C2=NC(=O)/C(=C/c3ccc(N(C)C)cc3)S2)C1 (centres undefined)	M4 ag 41
CC(OC(=O)c1cccc(S(=O)(=O)N2CCN(C)CC2)c1)C(=O)Nc1ccc(C(N)=O)cc1 (centres undefined)	none
O=C(COC(=O)c1cnccn1)Nc1cc(S(=O)(=O)N2CCOCC2)ccc1Cl	none
C=CCN(C(=O)CN1CCCCC1)c1nc(-c2ccccc2)cs1	none
O=C(NCCCNC(=O)c1c(Cl)cccc1Cl)c1c(Cl)cccc1Cl	none
CCn1nc(C)c([N+](=O)[O-])c1C(=O)NNC(=O)c1ccc(Cl)cc1	M5 PAM 19.5
CCC(C)Sc1cccc(-c2nc3cc(C)ccn3c2NCc2ccccc2)c1 (centres undefined)	CHRM4 antagonist 44.1!
Nc1ncnc(N)c1NC(=O)c1cc(Cl)c(OCc2ccccc2)c(Cl)c1	none
Cc1ccc(S(=O)(=O)N2CCC(C(=O)OCC(=O)N3CCCC3=O)CC2)cc1C	none
COc1ccc(OC)c2c1C(=O)C(Cl)=C(Cl)C2=O	CHRM4 antagonist 60.5
CCCCCCCCC(c1nc2ccccc2[nH]1)N1CCN=C(c2ccccc2)C1=O (centres undefined)	none
C#CCNC(=O)C1=C[C@H](c2ccc(C(F)(F)F)cc2)[C@@H](CCCO)[C@H](OCC)O1	none
CC1(C)CC(=O)C(=Cc2cn(CCC#N)nc2-c2ccc(Cl)cc2)C(=O)C1	M4 PAM 20
CC1CN(C(=O)N(C)C)CCN1C(=O)N(C)C (centres undefined)	CHRM4 antagonist 31
Cc1ccc(NS(=O)(=O)c2cc(C(=O)NCc3ccncc3)ccc2C)cc1	none
O=c1nc2n(c3ccc(Br)cc13)CCS2	CHRM4 antagonist 32.9
COc1cccc(NC(=O)c2ccc(N3C(=O)C4CCC(C)CC4C3=O)cc2)c1 (centres undefined)	M5 antag 29
O=C(O)C1CCCN1S(=O)(=O)c1ccccc1 (centres undefined)	M5 PAM 26, M4 PAM 39
O=C(CS(=O)(=O)c1ccccc1)Nc1ccccn1	none
CC(C)(C)OC(=O)C[C@@H]1C/C=C\C[C@H](CC(=O)NCCO)C(=O)NC[C@@H](c2ccccc2)OC1=O	none
O=C(O)CCC(=O)NNc1ncnc2ccccc12	none
C1CCC(C(CC2CCCCN2)C2CCCCC2)CC1 (centres undefined)	CHRM4 antagonist 34.7!
C(C#CCCCCCCCCC[n+]1ccccc1)#CCCCCCCCCC[n+]1ccccc1	CHRM4 antagonist 91.6, M5 antag 98.7
CCN(c1ccccc1)S(=O)(=O)c1ccc(Cl)c(C(=O)OCC(=O)c2[nH]c(C)c(C(C)=O)c2C)c1	CHRM4 antagonist 28
CSc1ccccc1OCc1cc(C(=O)N2CCc3c(Cl)cccc3C2)no1	none
O=C(CSc1nnc(CNc2ccc(F)cc2)o1)N1c2ccccc2Sc2ccccc21	none
Cc1cc(OCC(=O)Nc2ccncc2)c(C)cc1Br	M5 antag 34

High-throughput results as filed in PubChem BioAssay.
